Data taken from ChEMBL document CHEMBL1275258, “Correlation between azole susceptibilities, genotypes, and ERG11 mutations in Candida albicans isolates associated with vulvovaginal candidiasis in China” (2010).
Values after ≈ are worked out from the molar mass of the structure shown.

Legend:
Type in all cases: functional
[1] = tested on: Candida albicans; test: Antifungal activity against Candida albicans isolate V2 with CAI genotype by broth microdilution method
Outline: (§1)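 CLSI (formerly NCCLS) M27-A2 broth microdilution with fluconazole and itraconazole against clinical C. albicans isolates grouped by source (oral or vaginal) and CAI genotype. Trays incubated at 35°C for 24 h. MIC read as the lowest drug concentration giving a prominent drop in turbidity (50% growth inhibition) versus the drug-free control well. C. albicans ATCC 90028 and C. parapsilosis ATCC 22019 used as quality controls. Group values reported as geometric mean MIC50.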

[2] = tested on: Candida albicans; test: Antifungal activity against Candida albicans isolate O with CAI genotype by broth microdilution method; outline: as §1
[3] = tested on: Candida albicans; test: Antifungal activity against Candida albicans isolate V4 with CAI genotype by broth microdilution method; outline: as §1
[4] = tested on: Candida albicans; test: Antifungal activity against Candida albicans isolate V3 with CAI genotype by broth microdilution method; outline: as §1
[5] = tested on: Candida albicans; test: Antifungal activity against Candida albicans isolate V5 with CAI genotype by broth microdilution method; outline: as §1
[6] = tested on: Candida albicans; test: Antifungal activity against Candida albicans isolate V1 with CAI genotype by broth microdilution method; outline: as §1

## OC(Cn1cncn1)(Cn1cncn1)c1ccc(F)cc1F [FLUCONAZOLE]
[1]
  MIC50: 0.218 µg/mL (≈ 0.712 µM)
[2]
  MIC50: 0.356 µg/mL (≈ 1.16 µM)
[3]
  MIC50: 2.04 µg/mL (≈ 6.67 µM)
[4]
  MIC50: 0.735 µg/mL (≈ 2.4 µM)
[5]
  MIC50: 3.36 µg/mL (≈ 11 µM)
[6]
  MIC50: 0.375 µg/mL (≈ 1.22 µM)

## CCC(C)n1ncn(-c2ccc(N3CCN(c4ccc(OCC5COC(Cn6cncn6)(c6ccc(Cl)cc6Cl)O5)cc4)CC3)cc2)c1=O (configuration not stated) [ITRACONAZOLE]
[1]
  MIC50: 0.058 µg/mL (≈ 0.0822 µM)
[2]
  MIC50: 0.074 µg/mL (≈ 0.105 µM)
[3]
  MIC50: 0.255 µg/mL (≈ 0.361 µM)
[4]
  MIC50: 0.107 µg/mL (≈ 0.152 µM)
[5]
  MIC50: 0.297 µg/mL (≈ 0.421 µM)
[6]
  MIC50: 0.111 µg/mL (≈ 0.157 µM)
